Test results from publication PMC5624728 (Journal of pharmaceutical innovation, 2017).
≈ marks a conversion by molar mass, not a printed value. Where “and” joins values, the source holds several entries; their conditions need not be identical. Equal values may be shown once. Read-outs that look alike come from different tables or passages of the source.

Columns and labels:
[1] = Solubility of CSIC in acetonitrile, water and water/acetonitrile; type: physicochemical; settings: room temperature, 5 days
[2] = pH stability of CSIC in solution; type: physicochemical
[3] = Oxidation stability; type: physicochemical; settings: 3% H2O2, room temperature, up to 10 days
Outline: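 Test compound dissolved at 100 μg/mL final in 40% (v/v) aqueous acetonitrile containing 3% H2O2. Kept at room temperature. Aliquots taken at set intervals up to 10 days. Drug content quantified by HPLC (flow 1.4 mL/min). Results given as mean ± standard deviation.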

[4] = Photolysis stability; type: physicochemical
Outline: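 Half of each group was foil-wrapped as the dark control. All were held at 30 °C/65% RH under fluorescent light (2 × 20 watts) for 12 days. Aliquots at set times were assayed by HPLC. Light versus dark was compared by a repeated-measures mixed model with pairwise comparisons.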

[5] = CSIC solubility in cosolvent matrixes; type: physicochemical
[6] = 25 °C/60% RH and 65 °C, at least 10 days, 40% acetonitrile
[7] = system: HEC-1A human endometrial epithelial cells; settings: 24 h exposure, MTT
[8] = system: J774A.1 mouse macrophage cells; settings: J774A.1, 24 h exposure, MTT
[9] = system: HIV-1; settings: antiviral EC50; cited from earlier work
[10] = system: NNRTI resistance mutation K103N; settings: compared to other NNRTIs; cited from earlier work
[11] = system: HIV-1 RT; settings: tight-binding inhibitor; cited from earlier work

For `NC(=O)c1[nH]c2ccc(Cl)cc2c1S(=O)(=O)c1ccccc1` [CSIC, 5-chloro-3-[phenylsulfonyl] indole-2-carboxamide], the Solubility ([1]; 40% (v/v) acetonitrile) was 0.36 mg/mL and 1.1 mM, the Solubility ([1]; 100% acetonitrile) was 1.7 mg/mL and 5.1 mM and the Solubility ([1]; water) was 0.0014 mg/mL and 4.3 μM. For the same compound, the drug loss ([2]; all pH conditions (1.2-10), at least 10 days, room temperature) was less than 5%, the “drug detected compared to time zero” value ([2]; all pH conditions, each time point up to 10 days) was “more than 95%” and the drug loss [3] was 20%. The “stability stored in the dark” value ([4]; dark, 30 °C/65% RH, at least 12 days) was “stable”, the “decline of drug concentration” value ([4]; fluorescent light source (2 × 20 watts), 12 days) was 4% and the Solubility ([5]; S1: PEG 400 0%, propylene glycol 50%, glycerin 50%) was 5.23 mg/mL (≈ 15.6 mM). For the same compound, the Solubility ([5]; S2: PEG 400 12.5%, propylene glycol 37.5%, glycerin 50%) was 10.60 mg/mL (≈ 31.7 mM), the Solubility ([5]; S3: PEG 400 12.5%, propylene glycol 50%, glycerin 37.5%) was 12.85 mg/mL (≈ 38.4 mM) and the Solubility ([5]; S4: PEG 400 25%, propylene glycol 25%, glycerin 50%) was 12.85 mg/mL (≈ 38.4 mM). It also gave a Solubility ([5]; S5: PEG 400 25%, propylene glycol 37.5%, glycerin 37.5%) of 17.08 mg/mL (≈ 51 mM), a Solubility ([5]; S6: PEG 400 25%, propylene glycol 50%, glycerin 25%) of 19.99 mg/mL (≈ 59.7 mM) and a Solubility ([5]; S7: PEG 400 37.5%, propylene glycol 12.5%, glycerin 50%) of 20.46 mg/mL (≈ 61.1 mM). The Solubility ([5]; S8: PEG 400 37.5%, propylene glycol 25%, glycerin 37.5%) was 21.81 mg/mL (≈ 65.1 mM), the Solubility ([5]; S9: PEG 400 37.5%, propylene glycol 37.5%, glycerin 25%) was 24.63 mg/mL (≈ 73.6 mM) and the Solubility ([5]; S10: PEG 400 37.5%, propylene glycol 50%, glycerin 12.5%) was 22.59 mg/mL (≈ 67.5 mM). The Solubility ([5]; S11: PEG 400 50%, propylene glycol 0%, glycerin 50%) was 22.86 mg/mL (≈ 68.3 mM), the Solubility ([5]; S12: PEG 400 50%, propylene glycol 12.5%, glycerin 37.5%) was 23.67 mg/mL (≈ 70.7 mM) and the Solubility ([5]; S13: PEG 400 50%, propylene glycol 25%, glycerin 25%) was 24.31 mg/mL (≈ 72.6 mM). It also gave a Solubility ([5]; S14: PEG 400 50%, propylene glycol 37.5%, glycerin 12.5%) of 28.21 mg/mL (≈ 84.3 mM), a Solubility ([5]; S15: PEG 400 50%, propylene glycol 50%, glycerin 0%) of 28.64 mg/mL (≈ 85.5 mM) and a Solubility ([5]; S16: PEG 400:propylene glycol:glycerin 10:2:4 (PEG 400 62.5%)) of 22.7 mg/mL (≈ 67.8 mM). It also gave a Solubility ([5]; S17: PEG 400:propylene glycol:glycerin 10:3:3 (PEG 400 62.5%)) of 20.7 mg/mL (≈ 61.8 mM), a Solubility ([5]; S18: PEG 400:propylene glycol:glycerin 10:4:2 (PEG 400 62.5%), i.e. 5:2:1 w/w/w) of 30.2 mg/mL (≈ 90.2 mM) and a Solubility ([5]; S19: PEG 400:propylene glycol:glycerin 6:1:1 (PEG 400 75%)) of 29.1 mg/mL (≈ 86.9 mM). The Solubility ([5]; S20: PEG 400:propylene glycol:glycerin 3:1:0 (PEG 400 75%)) was 28.8 mg/mL (≈ 86 mM), the “log P” value was ~ 3 and the “Log P” value (1:1 (v/v) octanol/water) was 3.72. The “Log P” value (1:2 (v/v) octanol/water) was 3.72, the “Log P” value (2:1 (v/v) octanol/water) was 3.69 and the “drug concentration over time” value [6] was “remained unchanged”. The “50% cytotoxic concentration (CC50)” value [7] was “greater than 5 μg/mL”, the “50% cytotoxic concentration (CC50)” value [8] was “greater than 5 μg/mL” and the EC50 [9] was ~1 nM and 1 nM. For the same compound, the “activity against K103N” value [10] was “retaining good activity” and the “binding and dissociation behaviour” value [11] was “binds rapidly but then dissociates very slowly”.
